The results in this text go back to ChEMBL document CHEMBL1131423, “N-(2-Benzoylphenyl)-L-tyrosine PPARgamma agonists. 2. Structure-activity relationship and optimization of the phenyl alkyl ether moiety” (J Med Chem, 1998).

In data set [1] the target is T1, Peroxisome proliferator-activated receptor gamma (Homo sapiens, UniProt P37231).
T1 sequence (P37231 whole entry): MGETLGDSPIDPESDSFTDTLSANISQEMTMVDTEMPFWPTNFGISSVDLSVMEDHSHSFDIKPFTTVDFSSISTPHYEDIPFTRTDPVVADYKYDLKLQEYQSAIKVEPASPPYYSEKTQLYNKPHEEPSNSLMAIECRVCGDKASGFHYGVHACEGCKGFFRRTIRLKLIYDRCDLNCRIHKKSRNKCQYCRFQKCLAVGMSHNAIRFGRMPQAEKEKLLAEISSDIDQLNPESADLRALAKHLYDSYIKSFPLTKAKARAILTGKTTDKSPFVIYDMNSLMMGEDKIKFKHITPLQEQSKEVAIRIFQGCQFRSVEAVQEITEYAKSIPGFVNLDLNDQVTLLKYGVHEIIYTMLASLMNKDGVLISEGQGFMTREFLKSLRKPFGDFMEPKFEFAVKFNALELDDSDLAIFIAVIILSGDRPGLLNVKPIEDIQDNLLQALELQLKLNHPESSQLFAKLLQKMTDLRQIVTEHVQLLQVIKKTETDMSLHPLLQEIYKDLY
The data set is described as follows: Inhibition by 50% of in vitro binding to Peroxisome proliferator activated receptor gamma.

Data set [2] has as its target T2, Peroxisome proliferator-activated receptor alpha (Homo sapiens, UniProt Q07869).
T2 sequence (Q07869 whole entry): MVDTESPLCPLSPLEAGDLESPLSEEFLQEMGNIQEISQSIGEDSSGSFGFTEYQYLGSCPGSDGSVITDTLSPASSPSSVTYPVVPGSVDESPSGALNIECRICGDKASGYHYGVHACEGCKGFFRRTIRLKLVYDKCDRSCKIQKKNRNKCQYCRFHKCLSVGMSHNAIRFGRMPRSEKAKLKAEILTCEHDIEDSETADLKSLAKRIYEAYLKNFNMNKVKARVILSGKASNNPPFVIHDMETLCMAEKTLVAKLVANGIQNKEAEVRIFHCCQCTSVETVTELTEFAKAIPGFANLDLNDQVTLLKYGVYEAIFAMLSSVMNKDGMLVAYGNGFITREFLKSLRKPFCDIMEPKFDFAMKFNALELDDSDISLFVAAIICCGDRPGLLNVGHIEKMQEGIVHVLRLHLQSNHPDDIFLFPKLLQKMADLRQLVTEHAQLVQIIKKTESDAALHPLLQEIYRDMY
Put plainly: Compound was tested in vitro for inhibiting the 50% binding of Peroxisome proliferator activated receptor alpha. It counts as functional.

In data set [3] the target is T1, Peroxisome proliferator-activated receptor gamma. The data set is described as follows: Compound was tested functionally in vitro for inducing 50% of the maximum alkaline phosphate activity (Transactivation) against Peroxisome proliferator activated receptor gamma. It counts as functional.
The target in data set [4] is Peroxisome proliferator-activated receptor gamma (Homo sapiens) (UniProt P37231). The data set is described as follows: Compound was tested in vitro for inhibiting the 50% binding of Peroxisome proliferator activated receptor gamma; IA = Inactive.
The nature of data set [5]: Solubility determined by equilibrating an excess of solid material in 500 microL of pH 7.4 phosphate buffer. Type of data set: physicochemical. The following applies: read-out: S. The essentials: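 Samples are filtered (0.22 µm) and diluted in water/acetonitrile 60:40. The dissolved concentration is measured by reversed-phase HPLC on a phenyl column with 0.05% TFA water/acetonitrile (60:40), 1 mL/min, and UV detection at each compound's maximum. Results are in mg/mL.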

The target in data set [6] is T2, Peroxisome proliferator-activated receptor alpha. Put plainly: In vitro transactivation of Peroxisome proliferator activated receptor alpha. It counts as functional.
The target is the same in data set [7]. Put plainly: Tested in vitro for inhibiting the 50% binding of Peroxisome proliferator activated receptor alpha.
Data set [8] deals with T1, Peroxisome proliferator-activated receptor gamma. Put plainly: Tested functionally in vitro for inducing 50% of the maximum alkaline phosphate activity (Transactivation) against Peroxisome proliferator activated receptor gamma. Type of data set: functional.
Data set [9] addresses T3, Peroxisome proliferator-activated receptor alpha (Homo sapiens) (UniProt Q07869).
T3 sequence (whole entry): T2 sequence (Q07869 whole entry)
The data set is described as follows: Compound was tested in vitro for inhibiting the 50% binding of Peroxisome proliferator activated receptor alpha; IA = 'inactive'.

The target in data set [10] is T1, Peroxisome proliferator-activated receptor gamma. The data set is described as follows: Compound was tested in vitro for inhibiting the 50% binding of Peroxisome proliferator activated receptor gamma; IA = Inactive. A digest of the protocol: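 Competitive radioligand binding to PPARγ with [3H]BRL 49653 as the radioligand. […] It is converted to an apparent Ki by Ki = IC50/(1 + [L]/Kd), and results are given as pKi.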

Structures are written as SMILES. In brackets after ≈: the same amount, converted by molar mass. Activity calls are given as the source filed them. The calls are words filed in the database; no cut-off is given here.

For the compound `COc1ccccc1C(=O)N1CCC[C@H]1COc1ccc(C[C@H](Nc2ccccc2C(=O)c2ccccc2)C(=O)O)cc1`, affinity in data set [1] was put at a Ki of 955 nM.
On to `O=C(c1ccccc1)c1ccccc1N[C@@H](Cc1ccc(OCCOc2ccc(SCl)cc2)cc1)C(=O)O`, for which the affinity in data set [2] corresponds to a Ki of 1410 nM. Moreover, the EC50 – broadly, the concentration giving half of the maximal effect – in data set [3] was 191 nM.
On to `Cc1cc(C(C)C)ccc1CCOc1ccc(C[C@H](Nc2ccccc2C(=O)c2ccccc2)C(=O)O)cc1`, for which the “Log Ki” value in data set [4] is “inactive”.
Regarding `Cc1cc(-c2ccccc2)nn1CCOc1ccc(C[C@H](Nc2ccccc2C(=O)c2ccccc2)C(=O)O)cc1`, the solubility thermodynamic in [5] came to 4 µg/mL (≈ 7.33 µM). Moreover, the EC50 in data set [6] is 661 nM. Moreover, in data set [7], affinity was put at a Ki of 174 nM.
For the compound `O=C(c1ccccc1)c1ccccc1N[C@@H](Cc1ccc(OC2CCN2C(c2ccccc2)c2ccccc2)cc1)C(=O)O` (stereo not given in full), the Ki – broadly, the dissociation constant of the complex between target and ligand, obtained from inhibition or displacement – in [1] is 1620 nM.
In the case of `COC(COc1ccc(C[C@H](Nc2ccccc2C(=O)c2ccccc2)C(=O)O)cc1)c1ccccc1` (stereo not given in full), the Ki in data set [1] was 794 nM.
Regarding `Cc1sc(N2CCN(S(C)(=O)=O)CC2)nc1CCOc1ccc(C[C@H](Nc2ccccc2C(=O)c2ccccc2)C(=O)O)cc1`, the EC50 was above 10000 nM in data set [6] and 23.4 nM in data set [8]. The Ki in data set [7] was 2510 nM; in data set [1], 2.63 nM.
With `CC(C)c1ccc(COc2ccc(C[C@H](Nc3ccccc3C(=O)c3ccccc3)C(=O)O)cc2)cc1`, the “Log Ki” value in data set [9] is “inactive”.
`O=C(c1ccccc1)c1ccccc1N[C@@H](Cc1ccc(OCC2COCCOCCOCCO2)cc1)C(=O)O` (stereo not given in full) had a Ki in data set [10] of 1170 nM.
